SENP1 FRET inh = SENP1 (human) catalytic domain inhibition | Q9P0U3 | recombinant SENP1 catalytic domain, CyPet-SUMO1-YPet FRET cleavage | inhibition, % at 10 µM | actives 0.21% (n = 360,000) | AID 624204;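 active = inhibition at least 30% at 10 µM, raw YFP signal under a set limit, fluorescence ratio 0.5 to 1.5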;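 also: 0% = enzyme with DMSO and 100% = no enzyme wells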
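Material – human SENP1 catalytic domain · Input – SENP1 enzyme, 20 pM final · Compound dosing – single concentration of 10 µM compound, 0.5% DMSO final · Timing – enzyme reaction for 50 min at room temperature, dark · Measured by – FRET fluorescence in CFP and YFP emission channels · Control set – no-enzyme wells low, DMSO-plus-enzyme wells high control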
DAGLB inhibitor = blocks human DAGLB lipase activity | Q8NCG7 | HEK293T DAGLB membrane lysate, EnzChek fluorogenic substrate | inhibition, % at 5.17 µM | actives 0.059% (n = 340,000); in the data active = inhibition above about 34%;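 also: 0% = enzyme with vehicle and 100% = wells lacking enzyme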
Target sequence (Q8NCG7 whole entry, looked up): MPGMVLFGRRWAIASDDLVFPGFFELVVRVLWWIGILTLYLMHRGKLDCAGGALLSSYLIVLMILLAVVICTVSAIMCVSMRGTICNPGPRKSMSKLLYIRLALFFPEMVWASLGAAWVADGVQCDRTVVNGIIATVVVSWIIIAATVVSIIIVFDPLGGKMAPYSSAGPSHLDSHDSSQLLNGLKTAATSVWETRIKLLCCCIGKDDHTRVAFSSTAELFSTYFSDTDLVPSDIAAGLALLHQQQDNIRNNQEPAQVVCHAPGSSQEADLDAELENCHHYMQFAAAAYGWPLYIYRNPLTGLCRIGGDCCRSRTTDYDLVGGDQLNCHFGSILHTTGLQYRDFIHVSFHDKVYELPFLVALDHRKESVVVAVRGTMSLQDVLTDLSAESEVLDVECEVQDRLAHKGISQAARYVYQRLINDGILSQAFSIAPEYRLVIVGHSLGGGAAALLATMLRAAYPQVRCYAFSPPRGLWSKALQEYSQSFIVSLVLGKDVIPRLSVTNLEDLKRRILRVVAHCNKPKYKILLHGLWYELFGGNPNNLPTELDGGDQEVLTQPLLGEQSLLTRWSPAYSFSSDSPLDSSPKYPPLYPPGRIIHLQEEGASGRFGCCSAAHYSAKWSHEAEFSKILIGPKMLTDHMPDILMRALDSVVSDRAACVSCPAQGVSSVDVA
CendR NRP1 mod = alters CendR peptide binding to human NRP-1 | actives 0.85% (n = 360,000) | O14786 | FAM-RPARPAR peptide binding to NRP-1, fluorescence polarization | inhibition, % at 25 µM;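 active = inhibition or corrected inhibition above about 18%, plus a signal ratio from 0.5 to 1.5, limit read from the data, passing the limit was not always enough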
MIN6 prolif = induces beta-cell replication in MIN6 cells | proliferation, % at 10 µM | MIN6 cells proliferation, ATPlite luminescence, 48 h; cells starved in 0.2% serum; 100% = growth in 10% serum | actives 0.29% (n = 330,000) | AID 2380;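 active = compounds whose signal lies at least 3.5 SD above the mean of all wells on their plate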;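 also: 0% = DMSO-treated cells in low-serum medium and 100% = 10% serum control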
MT1-MMP act inh = inhibitors of human MT1-MMP activation; AID 651647; GFP/RFP ratio change, % at 20 µM; actives 0.061% (n = 360,000); HT1080 RFP-PRO-GFP cells, GFP/RFP ratio fluorescence, overnight; percent of plate control window, DMSO zero; P50281;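 active = GFP/RFP ratio change of at least 30% with cell ATP level not reduced by more than half and red fluorescence within 50% of control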
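Material: RFP-PRO-GFP reporter HT1080 cells. Dosing: single-point 20 µM compound, 1% DMSO. Controls: DMSO and RFP-L50D-GFP cell wells. Timing: cells overnight before dosing, compound overnight, 37 °C, 5% CO2. Measure: GFP/RFP fluorescence ratio.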
Myeloid diff MLP = compounds promoting myeloid differentiation; ER-HoxA9 myeloid progenitors, lysozyme-GFP differentiation, flow cytometry; calls only at 10 µM; actives 1% (n = 360,000);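 active = normalized GFP-positive differentiation at or above the plate's own cutoff, the solvent-only control mean plus 3 SD; inconclusive = no clear call, values can overlap the other calls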;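 also: cells exposed to compound for four days before flow analysis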
* hit, by the source's call; i = inactive; ? = inconclusive; . = no result given; + = active, no number; ! = not active in a repeat. This is a sample that favours compounds with a hit; in the whole collection about 2.4% have one here.

SMILES	SENP1 FRET inh	DAGLB inhibitor	CendR NRP1 mod	MIN6 prolif	MT1-MMP act inh	Myeloid diff MLP
CCNC(=O)NC(=O)CSc1ccccc1F	3	0	35*	0	.	i
Cc1ccc(N)c(C(=O)CCCCC(=O)O)c1	-4	5	0	0	10	+
COc1ccc(-c2ccc(CN3C(CC(C)C)C(=O)N(Cc4cn(CC5CCCCC5)nn4)CCS3(=O)=O)cc2)cc1OC (stereo unspecified)	1	-2	-10	.	-10	i
COc1ccc(/C=C2\SC(N3CCCCC3)=NC2=O)cc1OC	-4	1	-11	-5	7	i
COc1ccc(OC)c(NC(=O)CN2C(=O)C(=O)N(Cc3ccccc3)C2=O)c1	5	0	11	3	4	i
COCc1cccc(N2C(=O)CC(C3C=C(C)C4C(=O)N(c5cccc(COC)c5)C(=O)C4C3)C2=O)c1 (stereo unspecified)	0	2	8	-1	0	i
CN1CCC(N(C)C(=O)c2cc(-c3ccccc3Cl)nc3ccccc23)CC1	0	-3	4	-1	-4	+
COc1cc(CNC(C)(C)CO)cc(Br)c1OCc1ccc(Cl)cc1	1	1	30*	-7	-16	i
C/C(=N/NC(=O)c1ccc(Br)s1)c1cccnc1	2	-9	0	-3	-4	i
COc1cccc(CN(C)S(=O)(=O)c2ccc3c(c2)OCCO3)c1	1	-12	19*	5	3	i
Cc1ccc(S(=O)(=O)Nc2ccccc2N2CCCCC2)cc1	1	-7	2	-4	-4	i
N#C/C=C1/NC(=O)c2ccccc2S1	29	6	-1	-6	-7	+
O=C(c1ccccc1)c1nc2ccccc2n(CCCn2c(=O)c(C(=O)c3ccccc3)nc3ccccc32)c1=O	2	0	-7	1	5	+
Cn1nc2c(c1C(=O)N1CCCC(C(=O)c3cc(F)ccc3F)C1)CCCC2 (stereo unspecified)	0	-1	53*	3	3	i
CCN(CC(=O)NCc1ccc(F)cc1)C(=O)CN1CCN(c2ccc(OC)cc2)CC1	0	-3	3	-1	-3	i
Cc1nc(Nc2cccc(F)c2)c2oc3ccccc3c2n1	-2	-5	-9	-2	-4	+
CCCc1ccc(OCc2ccc(C(=O)N/N=C/c3cccnc3)o2)cc1	3	-2	-9	1	5	+
COc1cc(C(=O)NCCCNc2nc3cc(C)c(C)cc3cc2C#N)cc(OC)c1OC	-91	-1	-18	1	-2	i
CN(C)S(=O)(=O)c1ccc2c(c1)/C(=C/c1cc3c([nH]1)CCCC3)C(=O)N2	-30	-4	-190	-6	-44	+
Cc1ccc2nc(/C(C#N)=C\c3cc(O)ccc3[N+](=O)[O-])[nH]c2c1	-25	1	-22	-4	-2	i
CCOC(=O)C1=CCC(c2ccccc2)N(S(=O)(=O)c2ccc(C)cc2)[C@H]1CC (stereo partly specified)	1	.	-9	.	-5	i
Cc1c(NC(=O)C(C)OC(=O)COc2ccccc2)c(=O)n(-c2ccccc2)n1C (stereo unspecified)	2	1	-1	1	-1	i
COc1ccc(-c2cccc(C3CC=CC4C3C(=O)N(Cc3ccccc3)C4c3ccc4ccccc4c3)c2)cc1 (stereo unspecified)	3	-12	28*	-6	-3	i
Cn1c(=O)cc2c3c(c(N4CCCCC4)ccc31)C(=O)c1ccccc1-2	33*	.	58*	-2	26	i
COc1ccc(CCC(=O)NC2CCC(C)CC2)cc1 (stereo unspecified)	1	-2	-4	1	-1	+
SMILES	SENP1 FRET inh	DAGLB inhibitor	CendR NRP1 mod	MIN6 prolif	MT1-MMP act inh	Myeloid diff MLP
CCCCOc1ccc(C(=O)NCC(=O)NC(C)CCc2ccccc2)cc1 (stereo unspecified)	-1	-1	16	-6	-2	+
Cc1ccc(F)c([C@H]2[C@@H]3C=CCC[C@@]3(C)C(=O)N2Cc2ccccc2)c1	4	-8	28*	-8	-10	i
COCCNC(=O)NC(=O)CSc1nc(C)c(C)c(C)n1	1	-1	-1	-4	3	+
CCOC(=O)N1CCN(C(=O)C2CCC(CNS(=O)(=O)c3ccc(Cl)cc3)CC2)CC1 (stereo unspecified)	-3	3	27*	-3	4	i
COc1ccc(C2=Nn3c(nnc3-c3ccccc3Cl)SC2)cc1OCC1CC1	-1	-1	0	-6	1	i
CN(Cc1ncc[nH]1)C(=O)CC1C(=O)NCCN1Cc1c(F)cccc1Cl (stereo unspecified)	1	-2	23*	0	-6	i
CCOC(=O)C(=CNc1ccccc1C)C(=O)OCC	1	-7	11	-6	4	i
CNC[C@H]1Oc2cc(Br)ccc2S(=O)(=O)N([C@H](C)CO)C[C@H]1C	1	-3	0	.	1	i
COC(=O)c1ccc(OC(=O)c2ccccc2F)cc1	.	.	.	-2	.	.
CCOC(=O)C1CCN(Cc2cc(=O)oc3c(C)c(C)ccc23)CC1	2	-7	2	0	1	+
COc1cc2c(cc1OC)C(C)N(CCc1ccc(Cl)cc1)CC2 (stereo unspecified)	-5	.	-13	-2	-5	i
Cc1ccc(O)c([C@H](CCN(C(C)C)C(C)C)c2ccccc2)c1	3	1	-4	-6	-6	+!
Cc1ccc(-c2nc3ccc(Cl)cn3c2Cc2cccc(F)c2)cc1	-1	.	-18	.	-6	i
Cc1cccc(NC(=O)c2ccc(OCc3c(C)noc3C)cc2)c1	-1	-2	29*	-1	-2	i
NC1=C(Br)C(=O)c2ncccc2C1=O	0	-6	28*	.	-12	?
CN(c1cccc(NC(=O)CN(c2cccc(F)c2)S(C)(=O)=O)c1)S(C)(=O)=O	1	-2	8	-3	-1	i
C=CCNC(=O)NC(=O)COC(=O)c1nc2nccc(C)n2n1	0	1	13	-1	4	i
N#Cc1c(-c2ccccc2)cc(-c2ccccc2)[nH]c1=O	-47	-1	-5	0	2	i
C=CC[C@@H](CC(=O)N[C@H](CO)Cc1ccccc1)C(=O)N[C@@H](COC(=O)[C@@H](CC=C)Cc1ccc(F)cc1)Cc1ccccc1	2	-4	-10	-4	-1	i
Cc1cc2c(SCC(=O)N3CCN(c4ccccc4)CC3)ncnc2s1	0	-3	8	2	5	i

Screening data as filed in PubChem BioAssay.
